# FLuc inh counter: inhibits firefly luciferase, flagging false hits in luciferase inhibition screens; 200,000 compounds, 1.5% hits; P08659; ATPLite firefly luciferase biochemical luminescence, 10 min; inhibition, % at 10 µM;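 active means inhibition above about 50% when tested at 10 µM, limit read from the data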
# APP 5'UTR act: activates APP 5'UTR luciferase reporter; SH-SY5Y APP 5'UTR luciferase reporter, luminescence; zero percent = DMSO vehicle wells; AID 1276; activation, % at 2 µM; 190,000 compounds, 1% hits;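 active means activation above a set limit, based on mean plus 3 SD of controls, cut at about 140% in these data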
# FLuc stim CS: firefly luciferase counter-screen for stimulation assays; P08659; ATPlite luciferase biochemical, luminescence, 10 min; 0 = ATP-free wells, 1 = DMSO control; activation factor at 10 µM; 200,000 tested, under 10 active; AID 1027;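 active means luciferase activation factor, scaled between plate controls, of at least 2 with compound at 10 µM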
#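 Material: luciferase plus luciferin reagent, cell-free. Medium: PBS buffer for ATP. Also added: ATP substrate, dispensed from a 10.24 µM working solution in PBS. Doses: test compounds dosed from 2 mM stocks in 100% DMSO. Incubation: 10 min post-reagent at room temperature. Technique: light output (luminescence). Read-out basis: luminescence gain marking luciferase activators.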
# NF-kB neuron act: raises NF-kB expression in human neuronal cells. AID 1239. fold change at 12.5 µM. 190,000 compounds, 1.6% hits. NF-kB reporter expression; stronger effect = higher value; in the data active means fold change above about 3.3
# Rad51 HR inh: Rad51 (human) homologous recombination inhibition; Q06609; hRad51 DNA strand exchange, fluorescence dequenching; inhibition, % at 10 µM; 200,000 compounds, 0.085% hits;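 active means inhibition above 40% at the single screening dose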
# Target sequence (Q06609 whole entry, looked up): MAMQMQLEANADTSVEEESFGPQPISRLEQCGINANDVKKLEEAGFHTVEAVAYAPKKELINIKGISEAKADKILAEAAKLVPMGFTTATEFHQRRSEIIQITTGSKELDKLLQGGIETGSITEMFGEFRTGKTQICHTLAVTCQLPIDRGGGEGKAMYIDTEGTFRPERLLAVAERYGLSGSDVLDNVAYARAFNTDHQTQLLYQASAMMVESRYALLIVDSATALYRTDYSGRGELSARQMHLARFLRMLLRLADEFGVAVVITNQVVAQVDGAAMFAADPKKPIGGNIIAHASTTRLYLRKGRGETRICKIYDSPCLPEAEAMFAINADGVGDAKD
#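 Material: hRad51 filaments on single-stranded DNA; Reagent: Donor/quencher-labelled 47-bp dsDNA substrate; Compound: 10 µM final, single point; Schedule: 37 °C 15-min filament assembly, 30-min compound preincubation, 15-min exchange; Technique: FRET fluorescence, excitation 485 nm, emission 520 nm; Benchmarks: control wells and blank wells on each plate.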
# STAT1 act: activators of IFN-gamma induced STAT1 signaling. NIH 3T3 STAT1-luciferase reporter, luminescence; 100% = IFN-gamma alone, no compound. activation (% of control), % at 5.5 µM. 200,000 compounds, 2.6% hits. AID 932;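 active means activation above the screen-wide mean activation plus 3 SD, cut at about 130% in these data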
# Numbers stand for hits; - = inactive; . = not tested or not shown. Most compounds without a hit are left out; they make up all but 3.9% or so of the library.
SMILES,FLuc inh counter,APP 5'UTR act,FLuc stim CS,NF-kB neuron act,Rad51 HR inh,STAT1 act
O=C(Oc1ccc(-c2cnc3ccccc3n2)cc1)c1ccc(Br)o1,-,-,-,-,-,134.9
CCNc1nc(SCCOc2ccc(Br)cc2)nc(N(C)C)n1,-,-,-,-,-,-
Cc1ccc[n+](-c2nc3ccccc3nc2C(=C=[N-])C#N)c1,-,-,-,-,-,-
CC(=O)c1cnc2c(-c3ccccc3)cnn2c1C,-,-,-,-,-,-
COc1ccc(/C(N)=N/OC(=O)CSc2ccccc2)cc1,-,-,-,5.3,-,-
CCOc1ccccc1NC(=S)N1CCC(c2nc3ccccc3o2)CC1,-,.,-,-,-,-
CC(/C=N/NC(=O)c1ccco1)=C\c1ccccc1,90,161,-,5.9,-,-
COc1cnn(-c2ccc(C)cc2)c(=O)c1Cl,-,-,-,-,-,141.2
CCCn1c(C)cc(C(=O)COC(=O)c2ccc[nH]c2=O)c1C,65.3,-,-,-,-,-
O=C(Nc1nc2ccccc2n1CCN1CCOCC1)c1ccc(COc2ccccc2Br)o1,-,-,-,-,-,-
Cc1ccccc1/C=N/Nc1nc2ccccc2[nH]1,-,-,-,-,-,-
Cc1ccc(/C=N/NC(=S)N2CCOCC2)cc1,-,-,-,-,-,131
CCOC(=O)c1c(NC(=O)CSc2c[nH]c3ccccc23)sc2c1CCCC2,-,-,-,-,-,-
NC(=O)c1ccc(NC(=O)c2ccc3c(c2)OCO3)cc1,-,-,-,-,-,139
Cn1c(C(=O)NCC2CCCO2)cc2oc3ccccc3c21 (stereo not drawn),-,-,-,-,-,143.5
Cc1ccc(C)c(N2CCN(C(=O)CN(C)S(=O)(=O)c3cnc[nH]3)CC2)c1,-,-,-,-,-,-
Cc1cc(O)ccc1Nc1nc(-c2cccs2)cs1,78,148,-,7.2,-,-
N=C1C(c2nc3ccccc3s2)=C(O)CN1C1CCCCC1,-,-,-,-,-,147
Cc1ccc(-c2nnc(-c3cccs3)o2)cc1,-,140.5,-,5.48,-,-
O=C1Nc2ccccc2Nc2ncccc21,-,-,-,-,.,-
c1ccc(-c2csc(Nc3cccnc3)n2)nc1,-,-,-,-,-,-
Fc1ccc(OCc2nc(-c3cccs3)no2)cc1,-,-,-,-,-,140.3
Cc1cc(=O)[nH]c(N/N=C/c2c(C)nn(-c3ccccc3)c2Cl)n1,.,.,.,.,-,.
Nc1ccc2nc(-c3ccccc3)sc2c1,90,-,-,-,-,-
C/C(=N\NC(=O)COc1ccc(C)cc1C(C)C)c1cc2ccccc2o1,72,-,-,-,-,-
SMILES,FLuc inh counter,APP 5'UTR act,FLuc stim CS,NF-kB neuron act,Rad51 HR inh,STAT1 act
CC1(C)CC(=O)C=C(c2cccs2)C1,.,.,.,.,-,.
C/C(=N\Nc1nc2ccccc2s1)c1ccc2c(c1)OCO2,-,-,-,3.37,-,-
CCC(=O)Nc1sc2c(c1C#N)CCCCC2,-,-,-,-,-,-
CN1C(=C2C(=O)OC(C)(C)OC2=O)Sc2ccccc21,-,-,-,-,-,130
O=C(/C=C/NNC(=O)c1ccc(Cl)cc1)c1ccccc1,-,-,-,-,-,133
CCn1nc(C)c(/C=N/NC(=O)c2ccoc2C)c1C,-,-,-,-,-,139.6
Cc1ccc2nc(-c3ccc(NC(=O)COC(=O)c4ccc(Br)o4)cc3)sc2c1,-,136,-,5.3,-,142
C/C(=N\Nc1ccc(Cl)c(C(=O)O)c1)c1ccc2c(c1)OCO2,-,-,-,-,-,130.9
COc1ccc(-n2ncc3c(N4CCC(C(N)=O)CC4)ncnc32)cc1,-,-,-,3.77,-,131.8
COc1ccccc1-c1nc(-c2ccc(Br)cc2)no1,-,162,-,4.7,-,135
CCSCc1nnc(SCC(=O)c2ccc(OC)cc2)n1C,-,-,-,-,-,-
COC(=O)c1ccc(OCCOc2ccc(C(=O)OC)cc2)cc1,-,-,-,-,-,-
Cc1csc(NC(=O)c2cc3c(s2)CCCCC3)n1,94.7,-,-,-,-,-
COc1ccc(C(=O)Nc2ccc(/C(C)=N/NC(=O)c3ccccc3O)cc2)cc1OC,-,-,-,-,.,129.3
CN1CCN(CCC(=O)Nc2ccc(F)c(F)c2)CC1,-,-,-,-,-,-
COC(=O)CCN(C(=O)c1cccc(OC(C)=O)c1)c1ccccn1,-,-,-,-,-,-
O=C(O)/C=C/c1cccc(NC(=O)c2ccc(Cl)cc2)c1,67.6,-,-,-,-,-
CCOC(=O)C1=C(C)N(CCCC(=O)O)C(=O)NC1c1ccc(C(F)(F)F)cc1 (stereo not drawn),.,.,.,.,-,.
Clc1ccc(Nc2ccc(Cl)nn2)cc1,.,.,.,.,-,.
O=C(NCCC1=CCCCC1)C1CCCN(c2nc3ccccc3o2)C1 (stereo not drawn),-,-,-,-,-,-
Cc1ccc(C2=Nc3ccccc3SC(c3cccc([N+](=O)[O-])c3)C2)cc1 (stereo not drawn),.,.,.,.,-,.
Cc1ccnc(N/N=C/c2ccccc2)n1,51,-,-,-,-,145
O=c1c2ccccc2c(/C=N/c2nnc(Cc3ccccc3)s2)c(O)n1-c1ccc(Cl)cn1,50,-,-,-,.,-
Cc1ccc(C#N)c(SCc2nnc(-c3ccc(Cl)cc3)o2)n1,60,-,-,-,.,-
Cc1cc(C2=NNC(=Nc3ccccc3)SC2)c(C)n1C,61,-,-,-,-,142
SMILES,FLuc inh counter,APP 5'UTR act,FLuc stim CS,NF-kB neuron act,Rad51 HR inh,STAT1 act
C/C(=N/NC(=O)CNS(=O)(=O)c1ccc(C)cc1)c1cccc([N+](=O)[O-])c1,-,-,-,-,-,-
COc1ccccc1-c1cc(-c2cc(Cl)ccc2O)n[nH]1,-,-,-,-,-,-
CC(=O)Nc1ccc2nc(-c3ccncc3)[nH]c2c1,-,-,-,-,-,-
Cn1c(SCc2ccccc2F)nc2cccnc21,-,141.1,-,3.36,-,137.3
CS(=O)(=O)N1CCc2cc(C(=O)OCC(=O)c3ccccc3)ccc21,-,-,-,4,-,156
O=S1(=O)c2ccccc2C(CCO)N1Cc1ccccc1 (stereo not drawn),.,.,.,.,-,.
CC/C(C)=N/Nc1nc(-c2cc3cccc(OC)c3oc2=O)cs1,.,.,.,.,-,.
O=C(O)c1ccc(-c2nc(-c3ccc(Cl)c(Cl)c3)cs2)cc1,-,-,-,-,-,-
N/C(=N/O)c1ccccc1N1CCC(Cc2ccccc2)CC1,-,-,-,-,-,-
COc1ccc(-c2nnc(SCC(=O)c3ccc[nH]3)o2)cc1,-,-,-,4.7,-,-
OCCC1CN(Cc2ccc(Oc3ncccn3)cc2)CCN1Cc1ccc(F)c(F)c1 (stereo not drawn),.,.,.,.,-,.
N#C/C(=C/c1ccc(N2CCCCC2)o1)c1cccc(F)c1,-,-,-,-,-,144.9
